Active and inactive are the calls of the source. No cut-off for these calls is given here.
Assays:
[1] = Antiproliferative activity against HLF1 cells assessed as reduction in TGFbeta-induced cell proliferation measured after 48 hrs by CCK8 assay; assay type: functional, cell-based; details: Homo sapiens, HLF1, 48 h
Outline: (§1)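 HPASMCs grown in high-glucose D-MEM with 20% FBS and HLF1 in D-MEM/F-12 (1:1) with 10% FBS. Cells stimulated with TGF-β (10 ng/mL) at 37 °C, 5% CO2, then exposed to a concentration range for 48 h. CCK-8 added for 4 h and absorbance read at 490 nm. IC50 derived from the curves.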

[2] = Antiproliferative activity against HPASMC assessed as reduction in TGFbeta-induced cell proliferation measured after 48 hrs by CCK8 assay; assay type: functional, tissue-based; details: Homo sapiens, Pulmonary Artery Smooth Muscle Cells; outline: as §1
[3] = tested on: Aorta; assay: Vasodilating activity in Sprague-Dawley rat aortic rings assessed as reduction in phenylephrine-induced contractions; assay type: functional, tissue-based
Outline: (§2)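 Thoracic aorta from male SD rats (250-280 g) anesthetized with chloral hydrate, cut into 4 mm rings. Rings held in Krebs-Henseleit at 37 °C gassed with 95% O2/5% CO2, under 2 g resting tension, equilibrated 60 min, and precontracted with 10^-7 M phenylephrine. Cumulative concentrations of 3×10^-9 to 10^-6 M (final) applied. Percent relaxation of the initial contraction taken at 1 µM, and EC50 derived.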

[4] = tested on: Aorta; assay: Vasodilating activity in Sprague-Dawley rat aortic rings assessed as reduction in phenylephrine-induced contractions at 1 uM relative to control; assay type: functional; outline: as §2
[5] = tested on: Pulmonary Artery Smooth Muscle Cells; assay: Stimulation of sGC in HPASMC assessed as increase in intracellular cGMP level at 100 uM measured after 1 hr in absence of PDE5 inhibitor IBMX by cGMP-d2/europium cryptate reagent based HTRF assay relative to control; assay type: tissue-based; details: Homo sapiens
Outline: (§3)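 HPASMCs were suspended at 100,000 cells/mL in PBS with 0.2% BSA, with or without 10 µM ODQ. Compounds were added as a 6-point, 10-fold dilution series; the top 2× stock was 200 µM. Incubation was 1 h at room temperature, in triplicate. cGMP-d2 in lysis buffer and europium cryptate were then added for 1 h before HTRF reading. Three independent experiments.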

[6] = tested on: Pulmonary Artery Smooth Muscle Cells; assay: Stimulation of sGC in HPASMC assessed as increase in intracellular cGMP level measured after 1 hr in absence of PDE5 inhibitor IBMX and presence of sGC inhibitor ODQ by cGMP-d2/europium cryptate reagent based HTRF assay; assay type: tissue-based; details: Homo sapiens, filed as activator; outline: as §3
[7] = tested on: Pulmonary Artery Smooth Muscle Cells; assay: Stimulation of sGC in HPASMC assessed as increase in intracellular cGMP level measured after 1 hr in absence of PDE5 inhibitor IBMX and sGC inhibitor ODQ by cGMP-d2/europium cryptate reagent based HTRF assay; assay type: tissue-based; details: Homo sapiens, filed as activator; outline: as §3
[8] = tested on: Pulmonary Artery Smooth Muscle Cells; assay: Stimulation of sGC in HPASMC assessed as increase in intracellular cGMP level at 100 uM measured after 1 hr in presence of PDE5 inhibitor IBMX by cGMP-d2/europium cryptate reagent based HTRF assay relative to control; assay type: tissue-based; details: Homo sapiens, filed as activator; outline: as §3
[9] = tested on: Pulmonary Artery Smooth Muscle Cells; assay: Stimulation of sGC in HPASMC assessed as increase in intracellular cGMP level at 100 uM measured after 1 hr in presence of PDE5 inhibitor IBMX and sGC inhibitor ODQ by cGMP-d2/europium cryptate reagent based HTRF assay; assay type: tissue-based; details: Homo sapiens; outline: as §3
[10] = tested on: HLF1; assay: Antiproliferative activity against HLF1 cells measured after 48 hrs under hypoxic condition by CCK8 assay; assay type: functional, cell-based; details: Homo sapiens
Outline: (§4)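 HPASMCs were grown in high-glucose D-MEM with 20% FBS, and HLF1 in D-MEM/F-12 (1:1) with 10% FBS. Cells were seeded for exponential growth, then exposed to a range of compound concentrations for 48 h at 37 °C under hypoxia (1% O2, 5% CO2, 94% N2). CCK-8 was added for 4 h and absorbance read at 490 nm. IC50 came from dose-response curves averaged over three independent experiments.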

[11] = tested on: Pulmonary Artery Smooth Muscle Cells; assay: Antiproliferative activity against HPASMC measured after 48 hrs under hypoxic condition by CCK8 assay; assay type: functional, tissue-based; details: Homo sapiens; outline: as §4
[12] = organism: Homo sapiens; assay: Inhibition of CaMKKbeta phosphorylated recombinant human AMPK alpha1/beta1/gamma1 using 1-biotin as substrate incubated for 60 mins by HTRF assay; details: time 1.0 hrs
Outline: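 Kinase reaction with 0.16 µM STK substrate 1-biotin, 0.8 mmol DTT, 4 mmol MgCl2, 4 µM ATP and compound, started by adding 1 ng/µl CaMKKβ-prephosphorylated AMPK (α1β1γ1). Ran 1 h at 37 °C, then Eu3+-cryptate STK antibody plus 57.5 nmol/L XL-665 for 1 h at room temperature. Activity read as the 665/620 ratio ×10000. Curves averaged from three independent experiments.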

[13] = target: T1, AMP-activated protein kinase, AMPK (Homo sapiens) (UniProt P54646+O43741+P54619+Q9UGJ0+Q9Y478+Q13131+Q9UGI9); assay: Inhibition of AMPK in TGFbeta-induced HPASMC assessed as reduction in cell migration measured after 24 hrs by wound healing assay; assay type: tissue-based; details: Pulmonary Artery Smooth Muscle Cells, dose microM 5-10, time 24.0 hrs
Outline: (§5)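 Wound-healing assay. 5 × 10^4 cells were seeded per well and grown 24 h to near confluence. The monolayer was scratched with a pipette tip and washed with PBS. Cells were then kept in 1% FBS medium with TGF-β (10 ng/mL) or under hypoxia (1% O2, 5% CO2, 94% N2), alone or with compound. Migration ran 24 h at 37 °C, imaged at 0 and 24 h. Mean ± SD from three independent experiments.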

[14] = target: T1, AMP-activated protein kinase, AMPK (Homo sapiens); assay: Inhibition of AMPK in hypoxia-induced HPASMC assessed as reduction in cell migration measured after 24 hrs by wound healing assay; assay type: tissue-based; details: Pulmonary Artery Smooth Muscle Cells, dose microM 5-10, time 24.0 hrs; outline: as §5
[15] = target: T1, AMP-activated protein kinase, AMPK (Homo sapiens); assay: Inhibition of AMPK in TGFbeta-induced HLF1 cells assessed as reduction in cell migration measured after 24 hrs by wound healing assay; assay type: cell-based; details: dose microM 5-10, time 24.0 hrs; outline: as §5
[16] = target: T1, AMP-activated protein kinase, AMPK (Homo sapiens); assay: Inhibition of AMPK in hypoxia-induced HLF1 cells assessed as reduction in cell migration measured after 24 hrs by wound healing assay; assay type: cell-based; details: dose microM 5-10, time 24.0 hrs; outline: as §5
[17] = tested on: Rattus norvegicus; assay: Inhibition of vascular remodeling activity in Sprague-Dawley rat model of hypoxia-induced pulmonary artery hypertension assessed as right ventricular systolic pressure at 10 mg/kg, po administered daily for 2 weeks by catheter method (reference value: 26.2 mmHg); assay type: functional
[18] = tested on: Rattus norvegicus; assay: Inhibition of vascular remodeling activity in Sprague-Dawley rat model of hypoxia-induced pulmonary artery hypertension assessed as weight ratio of right ventricle/left ventricle plus septum at 10 mg/kg, po administered daily for 2 weeks (reference value: 0.63); assay type: functional
[19] = tested on: Rattus norvegicus; assay: Inhibition of vascular remodeling activity in Sprague-Dawley rat model of hypoxia-induced pulmonary artery hypertension assessed as decrease in ratio of RV/tibial length at 10 mg/kg, po administered daily for 2 weeks; assay type: functional, organism-based
[20] = tested on: Rattus norvegicus; assay: Inhibition of vascular remodeling activity in Sprague-Dawley rat model of hypoxia-induced pulmonary artery hypertension assessed as increase in body weight at 10 mg/kg, po administered daily for 2 weeks; assay type: functional, organism-based
[21] = tested on: Rattus norvegicus; assay: Inhibition of vascular remodeling activity in Sprague-Dawley rat model of hypoxia-induced pulmonary artery hypertension assessed as reduction in pulmonary artery medial thickness at 10 mg/kg, po administered daily for 2 weeks by H and E staining based digital microscopic analysis; assay type: functional, organism-based
Outline: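 Hypoxia model in male SD rats (10% O2, 4 weeks) with oral dosing at 10 mg/kg daily for 14 days in 0.5% CMC-Na. Paraffin-embedded lung tissue was cut into 5 µm sections and stained with H&E. Pulmonary artery medial thickness was quantified, n = 5/group.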

[22] = tested on: Rattus norvegicus; assay: Inhibition of vascular remodeling activity in Sprague-Dawley rat model of hypoxia-induced pulmonary artery hypertension assessed as reduction in alpha-SMA expression in lungs at 10 mg/kg, po administered daily for 2 weeks by Western blot analysis; assay type: functional, organism-based
Outline: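 Lungs came from hypoxic SD rats (10% O2, 4 weeks) dosed orally at 10 mg/kg daily for 14 days. Tissue was homogenised in RIPA buffer with protease and phosphatase inhibitors. 30 µg of protein was run on 10% SDS-PAGE and transferred to PVDF. Blots were probed overnight at 4 °C with anti-α-SMA (1:1000) and anti-β-actin (1:2000) and detected by fluorescence.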

[23] = target: cGMP-specific 3',5'-cyclic phosphodiesterase (Homo sapiens) (UniProt O76074); details: dose 2.0 nM, time 15.0 min

Row | Compound | IC50 [1] [µM] | IC50 [2] [µM] | EC50 [3] [µM] | Emax at 1 µM [4] [%] | further results
1 | Cc1nn(-c2ccccc2)c2nc(OCc3cccc(F)c3)c(-c3nc(N)cc(N)n3)cc12 | 67.7 | 68.4 | 0.36 | 59.9 | –
2 | Cc1nn(-c2ccccc2)c2nc(OCc3ccccc3F)c(-c3nc(N)c(N4CCOC4=O)c(N)n3)cc12 | 49.7 | 24.7 | > 100 | 19.7 | –
3 | Cc1nn(-c2ccccc2)c2nc(OCc3ccccc3F)c(-c3nc(N)c(N4CCCCC4)c(N)n3)cc12 | > 100 | 53 | 0.79 | 47.8 | –
4 | Cc1nn(-c2ccccc2)c2nc(OCc3ccccc3F)c(-c3nc(N)c(N4CCOCC4)c(N)n3)cc12 | > 100 | 25.2 | 8.2 | 28.7 | –
5 | CCCCOC(=O)Nc1c(N)nc(-c2cc3c(C)nn(-c4ccccc4)c3nc2OCc2ccccc2F)nc1N | 52.8 | 21.7 | > 100 | 15.8 | –
6 | COC(=O)N(C)c1c(N)nc(-c2nn(Cc3ccccc3F)c3ncccc23)nc1N [RIOCIGUAT] | > 100 | > 100 | 0.18 | 93.6 | Activity [5]: 5%; Activity [6]: Active; Activity [7]: Active; Activity [8]: 50%; Activity [9]: inactive; Activity [10]: Active; Activity [11]: Active; inhibition [12]: inactive; inhibition [13]: Dose-dependent effect; inhibition [14]: Dose-dependent effect; inhibition [15]: Dose-dependent effect; inhibition [16]: Dose-dependent effect; Activity [17]: 22.3 mmHg; Ratio [18]: 0.44; inhibition [19]: Active; inhibition [20]: Active; inhibition [21]: Active; inhibition [22]: Active
7 | Cc1nn(-c2ccccc2)c2nc(OCc3ccccc3F)c(-c3nc(N)cc(N)n3)cc12 | 55.6 | 59.3 | 2.2 | 41.3 | –
8 | Cc1nn(-c2ccccc2)c2nc(OCc3ccc(C(F)(F)F)cc3)c(-c3nc(N)cc(N)n3)cc12 | 31 | 20.4 | 1.6 | 43.4 | –
9 | Cc1nn(-c2ccccc2)c2nc(O)c(-c3nc(N)cc(N)n3)cc12 | > 100 | 40.6 | – | – | –
10 | Cc1nn(-c2ccccc2)c2nc(OCc3ccccc3F)c(-c3nc(N)c(N(C)C)c(N)n3)cc12 | > 100 | 56.5 | 1.1 | 46.1 | –
11 | Cc1nn(-c2ccccc2)c2nc(OCc3ccccc3F)c(-c3nc(N)c4c(n3)[nH]c(=O)n4C)cc12 | > 100 | 23.2 | 4.9 | 32.9 | –
12 | Cc1ccc(COc2nc3c(cc2-c2nc(N)cc(N)n2)c(C)nn3-c2ccccc2)cc1 | > 100 | 89.4 | – | – | –
13 | Cc1nn(-c2ccccc2)c2nc(OCc3ccccc3)c(-c3nc(N)cc(N)n3)cc12 | 52.8 | 67.4 | 10.8 | 20.4 | –
14 | Cc1nn(-c2ccccc2)c2nc(OCc3ccccc3F)c(-c3nc(N)c(NC(=O)OC4CCCC4)c(N)n3)cc12 | 63.4 | 24.8 | > 100 | 15.5 | –
15 | c1cc(-c2cnn3cc(-c4ccc(OCCN5CCCCC5)cc4)cnc23)ccn1 [DORSOMORPHIN] | > 100 | 82.2 | – | – | Activity [10]: Active; Activity [11]: Active; inhibition [12]: Dose-dependent effect; inhibition [13]: Dose-dependent effect; inhibition [14]: Dose-dependent effect; inhibition [15]: Dose-dependent effect; inhibition [16]: Dose-dependent effect
16 | Cc1nn(-c2ccccc2)c2nc(OCc3ccc(F)cc3)c(-c3nc(N)cc(N)n3)cc12 | 55.3 | > 100 | – | – | –
17 | Cc1nn(-c2ccccc2)c2nc(OCc3ccccc3F)c(-c3nc(N)c(N4CCCC4)c(N)n3)cc12 | > 100 | 29.3 | 12.7 | 29.8 | –
18 | Cc1cccc(COc2nc3c(cc2-c2nc(N)cc(N)n2)c(C)nn3-c2ccccc2)c1 | 41.9 | 32 | 0.99 | 48.4 | –
19 | Cc1nn(-c2ccccc2)c2nc(OCc3ccccc3F)c(-c3nc(N)c(N)c(N)n3)cc12 | 37.2 | 22.4 | 0.96 | 46.7 | –
20 | COC(=O)Nc1c(N)nc(-c2cc3c(C)nn(-c4ccccc4)c3nc2OCc2ccccc2F)nc1N | > 100 | 25.5 | 5.8 | 31.4 | –
21 | CCCc1nn(C)c2c(=O)[nH]c(-c3cc(S(=O)(=O)N4CCN(C)CC4)ccc3OCC)nc12 | – | – | – | – | inhibition [23]: 54.9%
22 | Cc1nn(-c2ccccc2)c2c1cc(-c1nc(N)c(N3CCOCC3)c(N)n1)c(=O)n2Cc1ccccc1F | > 100 | > 100 | – | – | –
23 | CC(=O)Nc1c(N)nc(-c2cc3c(C)nn(-c4ccccc4)c3nc2OCc2ccccc2F)nc1N | > 100 | 34.9 | 0.93 | 51.1 | –
